Converted amounts (≈) assume the structure as drawn.
How the values were obtained:
[1] = tested on: Mycobacterium tuberculosis; test: Antitubercular activity against Mycobacterium tuberculosis H37Rv after 4 weeks by agar proportion method; type: functional; conditions: 672 h
Procedure, shortened: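 Agar proportion method on Middlebrook 7H10 agar slants with OADC; compounds in DMSO added at 0.1 mL per 1.9 mL medium. Inoculum was H37Rv grown on L–J medium and suspended in saline with 0.05% Tween-80, ~10^5 bacilli per tube. Incubated 37 °C for 4 weeks; MIC is the lowest concentration with no visible growth.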

[2] = (§1) Cytotoxicity against african green monkey Vero cells assessed as growth inhibition at 10 times MIC after 24 hrs by MTS assay; type: cell-based; conditions: chlorocebus sabaeus, Vero cells; read-out: GI
Procedure, shortened: (§2)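 Vero cells or mouse bone-marrow-derived macrophages plated at 20,000 cells/well and allowed to adhere overnight (37 °C, 5% CO2). Compounds added at several concentrations for 24 h, then MTS for 2 h, with OD read at 490 nm. IC50 is the concentration giving 50% viability loss; a compound counts as toxic if IC50 ≤10× MIC.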

Vero = test: as §1; type: cell-based; conditions: chlorocebus sabaeus, vero, 24 h; procedure, shortened: as §2
[3] = Cytotoxicity against mouse BMDM cells assessed as growth inhibition at 10 times MIC after 24 hrs by MTS assay; type: cell-based; procedure, shortened: as §2
[4] = tested on: Mycobacterium tuberculosis; test: Ex-vivo antitubercular activity against Mycobacterium tuberculosis H37Rv infected in mouse BMDM cells assessed as reduction in intracellular bacterial level after 4 days at 5 times MIC; type: functional; design: scale not given: the % may be the effect or the level left
[5] = tested on: Mycobacterium tuberculosis; test: Antitubercular activity against Mycobacterium tuberculosis H37Rv infected in Swiss mouse infected assessed as mouse survival at 100 mg/kg/day, po for 28 days measured on day 30 post infection; type: functional
Procedure, shortened: (§3)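 Outbred Swiss mice infected i.v. with H37Rv at 10^7 CFU/mouse, in groups of 6–8. Daily oral dosing for 28 days: test compounds at 100 mg/kg in peanut oil, or isoniazid at 25 mg/kg. Percent survivors and mean survival time were recorded on day 30 and day 40.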

[6] = tested on: Mycobacterium tuberculosis; test: Antitubercular activity against Mycobacterium tuberculosis H37Rv infected in Swiss mouse infected assessed as mean survival time of mouse at 100 mg/kg/day, po for 28 days measured on day 30 post infection; type: functional; procedure, shortened: as §3
[7] = tested on: Mycobacterium tuberculosis; test: Antitubercular activity against Mycobacterium tuberculosis H37Rv infected in Swiss mouse infected assessed as mouse survival at 100 mg/kg/day, po for 28 days measured on day 40 post infection; type: functional; procedure, shortened: as §3
[8] = tested on: Mycobacterium tuberculosis; test: Antitubercular activity against Mycobacterium tuberculosis H37Rv infected in Swiss mouse infected assessed as mean survival time of mouse survival at 100 mg/kg/day, po for 28 days measured on day 40 post infection; type: functional; procedure, shortened: as §3
[9] = tested on: Mycobacterium tuberculosis; test: Antitubercular activity against Mycobacterium tuberculosis H37Rv infected in Swiss mouse assessed as inhibition of viable bacterial counts in lungs at 100 mg/kg, po for 28 days measured on day 30 post infection; type: functional
Mus musculus = test: Antitubercular activity against Mycobacterium tuberculosis H37Rv infected in Swiss mouse infected assessed as mouse survival at 25 mg/kg/day, po for 28 days measured on day 30 post infection; type: functional; procedure, shortened: as §3
[10] = tested on: Mycobacterium tuberculosis; test: Antitubercular activity against Mycobacterium tuberculosis H37Rv infected in Swiss mouse infected assessed as mean survival time of mouse at 25 mg/kg/day, po for 28 days measured on day 30 post infection; type: functional; procedure, shortened: as §3
[11] = tested on: Mycobacterium tuberculosis; test: Antitubercular activity against Mycobacterium tuberculosis H37Rv infected in Swiss mouse infected assessed as mouse survival at 25 mg/kg/day, po for 28 days measured on day 40 post infection; type: functional; procedure, shortened: as §3
[12] = tested on: Mycobacterium tuberculosis; test: Antitubercular activity against Mycobacterium tuberculosis H37Rv infected in Swiss mouse assessed as inhibition of viable bacterial counts in lungs at 25 mg/kg, po for 28 days measured on day 30 post infection; type: functional
Procedure, shortened: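 Outbred Swiss mice infected i.v. with H37Rv at 10^7 CFU/mouse, in groups of 6–8. Test compounds were given orally at 100 mg/kg daily for 28 days in peanut oil; isoniazid at 25 mg/kg for 28 days. On day 30, serial dilutions of lung homogenate were plated on 7H11 agar and colonies counted after 3–4 weeks at 37 °C. Result is % inhibition of lung CFU versus untreated controls.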

O=C(/C=C/c1ccc(OCc2ccc(Cl)cc2Cl)cc1)c1ccc(OCc2ccc(Cl)cc2Cl)cc1
MIC [1]: > 25 µg/mL

O=C(/C=C/c1ccc(OCc2cccc(Cl)c2)cc1)c1ccc(-n2ccnc2)cc1
MIC [1]: 3.12 µg/mL (≈ 7.52 µM) | inhibition at 24 h, 10 times MIC [2]: 50%

O=C(/C=C/c1ccc(OCc2ccc(Cl)cc2Cl)cc1)c1ccc(-n2ccnc2)cc1
MIC [1]: 3.12 µg/mL (≈ 6.94 µM) | Activity (Vero): Non-toxic | Activity [3]: Non-toxic | Activity [4]: 99% | survival at 100 mg/kg/day [5]: 100% | MST [6]: 30 days | survival at 100 mg/kg/day [7]: 83% | MST [8]: 38.5 days | inhibition in vivo at 100 mg/kg [9]: 13%

O=C(/C=C/c1ccc(OCc2cc(Cl)ccc2Cl)cc1)c1ccc(-n2ccnc2)cc1
MIC [1]: 12.5 µg/mL (≈ 27.8 µM)

O=C(/C=C/c1ccc(OCc2ccc(F)cc2F)cc1)c1ccc(-n2ccnc2)cc1
Activity [4]: <50%

O=C(/C=C/c1ccc(OCc2cccc(Cl)c2)cc1)c1ccc(-n2cncn2)cc1
MIC [1]: 12.5 µg/mL (≈ 30.1 µM)

O=C(/C=C/c1ccc(OCc2ccc(Cl)cc2Cl)cc1)c1ccc(-n2cncn2)cc1
MIC [1]: 25 µg/mL (≈ 55.5 µM)

O=C(/C=C/c1ccc(OCc2cc(Cl)ccc2Cl)cc1)c1ccc(-n2cncn2)cc1
MIC [1]: > 25 µg/mL

O=C(/C=C/c1ccc(OCc2ccc(F)cc2F)cc1)c1ccc(-n2cncn2)cc1
MIC [1]: 12.5 µg/mL (≈ 29.9 µM)

O=C(/C=C/c1ccc(OCc2cc(F)ccc2F)cc1)c1ccc(-n2cncn2)cc1
MIC [1]: > 25 µg/mL

O=C(/C=C/c1ccc(Oc2ccc(C(F)(F)F)cc2[N+](=O)[O-])cc1)c1ccc(-n2ccnc2)cc1
MIC [1]: 12.5 µg/mL (≈ 26.1 µM)

O=C(/C=C/c1ccc(-n2ccnc2)cc1)c1ccc(OCc2cccc(Cl)c2)cc1
MIC [1]: 6.25 µg/mL (≈ 15.1 µM)

O=C(/C=C/c1ccc(-n2ccnc2)cc1)c1ccc(OCc2ccc(Cl)cc2Cl)cc1
MIC [1]: 1.56 µg/mL (≈ 3.47 µM) | Activity (Vero): Non-toxic | Activity [3]: Non-toxic | Activity [4]: <50%

O=C(/C=C/c1ccc(-n2ccnc2)cc1)c1ccc(OCc2cc(Cl)ccc2Cl)cc1
MIC [1]: 3.12 µg/mL (≈ 6.94 µM) | inhibition at 24 h, 10 times MIC [2]: 50%

O=C(/C=C/c1ccc(-n2ccnc2)cc1)c1ccc(OCc2ccc(F)cc2F)cc1
MIC [1]: 1.56 µg/mL (≈ 3.75 µM) | Activity (Vero): Non-toxic | Activity [3]: Non-toxic | Activity [4]: 71% | survival at 100 mg/kg/day [5]: 100% | MST [6]: 30 days | survival at 100 mg/kg/day [7]: 100% | MST [8]: 40 days | inhibition in vivo at 100 mg/kg [9]: 40%

O=C(/C=C/c1ccc(-n2ccnc2)cc1)c1ccc(OCc2cc(F)ccc2F)cc1
MIC [1]: 3.12 µg/mL (≈ 7.49 µM) | Activity (Vero): Non-toxic | Activity [3]: Non-toxic | Activity [4]: <50%

O=C(/C=C/c1ccc(-n2cncn2)cc1)c1ccc(OCc2cccc(Cl)c2)cc1
MIC [1]: 0.78 µg/mL (≈ 1.88 µM) | Activity (Vero): Non-toxic | Activity [3]: Non-toxic | Activity [4]: <50%

O=C(/C=C/c1ccc(-n2cncn2)cc1)c1ccc(OCc2ccc(Cl)cc2Cl)cc1
MIC [1]: > 25 µg/mL

O=C(/C=C/c1ccc(-n2cncn2)cc1)c1ccc(OCc2cc(Cl)ccc2Cl)cc1
MIC [1]: > 25 µg/mL

O=C(/C=C/c1ccc(-n2cncn2)cc1)c1ccc(OCc2ccc(F)cc2F)cc1
MIC [1]: 12.5 µg/mL (≈ 29.9 µM)

O=C(/C=C/c1ccc(-n2cncn2)cc1)c1ccc(OCc2cc(F)ccc2F)cc1
MIC [1]: 3.12 µg/mL (≈ 7.47 µM) | inhibition at 24 h, 10 times MIC [2]: 50%

O=C(/C=C/c1ccc(-n2ccnc2)cc1)c1ccc(Oc2ccc(C(F)(F)F)cc2[N+](=O)[O-])cc1
MIC [1]: 12.5 µg/mL (≈ 26.1 µM)

O=C(/C=C/c1ccc(-n2cncn2)cc1)c1ccc(Oc2ccc(C(F)(F)F)cc2[N+](=O)[O-])cc1
MIC [1]: 12.5 µg/mL (≈ 26 µM)

O=C(/C=C/c1ccc(-n2ccnc2)cc1)c1ccc(-n2ccnc2)cc1
MIC [1]: > 25 µg/mL

O=C(/C=C/c1ccc(-n2cncn2)cc1)c1ccc(-n2cncn2)cc1
MIC [1]: > 25 µg/mL

O=C(/C=C/c1ccccc1)c1ccc(OCc2ccc(Cl)cc2Cl)cc1
MIC [1]: 12.5 µg/mL (≈ 32.6 µM)

NNC(=O)c1ccncc1 [ISONIAZID]
MIC [1]: 0.025 µg/mL (≈ 0.182 µM) | Activity (Vero): Non-toxic | Activity [3]: Non-toxic | survival at 25 mg/kg/day (Mus musculus): 100% | MST [10]: 30 days | survival at 25 mg/kg/day [11]: 100% | inhibition in vivo at 25 mg/kg [12]: 100%
